Laboratory results from ChEMBL document CHEMBL1155832, “Design, synthesis, and biological evaluation of antiviral agents targeting flavivirus envelope proteins” (J Med Chem, 2008).
pEC50: −log10 of the molar value.

Key:
Yellow fever virus [1] = assay: Antiviral activity against IRES-luciferase tagged Yellow fever virus in BHK15 cells assessed as reduction of luciferase activity after 36 hrs; type: functional, organism-based; conditions: BHK15, 36 h
[2] = Cytotoxicity against BHK15 cells assessed as cell viability after 36 hrs by MTT assay; type: cell-based, Mesocricetus auratus; conditions: hamster, bhk15, 36 h
[3] = Therapeutic index, ratio of CC50 for BHK15 cells to EC50 IRES-luciferase tagged Yellow fever virus; type: cell-based; conditions: hamster, read-out: Ratio CC50/EC50
Yellow fever virus [4] = assay: Antiviral activity against IRES-luciferase tagged Yellow fever virus in BHK15 cells assessed as reduction of luciferase activity at 50 uM after 36 hrs; type: functional; conditions: BHK15, 36 h
Procedure, shortened: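 Primary screen of the YFV-IRES-Luc (YFV 17D reporter) infection at MOI 0.1 in confluent BHK-15 cells. Compound was given at a single 50 µM concentration for ~36 h at 37 °C, 5% CO2. Percent inhibition came from lysate firefly luciferase luminescence versus DMSO-treated infected cells. Over 50% inhibition counted as active.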

dengue virus type 2 = assay: Antiviral activity against Dengue virus 2 16681 in BHK15 cells at 50 uM after 48 hrs by immunofluorescence assay; type: functional; conditions: Dengue virus, 16681, BHK15, 48 h
Procedure, shortened: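 Den-2 strain 16681 added to BHK monolayers at MOI 0.025 for 1 h at room temperature, then washed with PBS. Overlaid with MEM + 2.5% FBS containing compound at 50 µM and kept at 34 °C for 48 h. Fixed cells were stained with anti-dengue capsid antibody (2 h), a TRITC secondary and DAPI. Infected versus total cells were counted in three random fields per well to give percent inhibition.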

Row | Structure (SMILES) | pEC50 (Yellow fever virus [1]) | CC50 [2] | selectivity ratio [3] | inhibition at 50 µM (Yellow fever virus [4]) | inhibition at 50 µM (dengue virus type 2)
1 | C/C(=N\NC(=N)N)c1ccc(NC(=O)Nc2ccc(/C(C)=N/NC(=N)N)cc2)cc1 | 4.89 | 398 µM | 30.6 |  | 
2 | c1ccc(-c2cc(-c3ccccc3)[nH]n2)cc1 | 4.36 | 123 µM | 2.8 |  | 
3 | COC(=O)c1sc(-c2ccc(Cl)cc2)nc1C(Br)Br | 6.05 | 153 µM | 170 | 99% | 99%
4 | COC(=O)c1sc(-c2ccc(Cl)cc2)nc1C | < 4.30 |  |  |  | 
5 | Nc1ccccc1SCc1csc(-c2cccnc2)n1 | < 4.30 |  |  |  | 
6 | COC(=O)c1sc(N(Cc2ccc(C(C)=O)cc2)Cc2ccc(C(C)=O)cc2)nc1C | 4.60 | 200 µM | 8 |  | 
7 | CC(=O)c1ccc(CN(Cc2ccc(C(C)=O)cc2)c2nc(C)c(C(=O)NCc3ccc(Cl)cc3Cl)s2)cc1 | < 4.30 |  |  |  | 
8 | COC(=O)c1sc(N(Cc2ccc(C(C)=O)cc2)C(C)=O)nc1C | < 4.30 |  |  |  | 
9 | Nc1ccccc1SCc1csc(-c2ccc(Cl)cc2)n1 | 4.51 | 61 µM | 2 |  | 
10 | COC(=O)c1sc(-c2ccncc2)nc1C | < 4.30 |  |  |  | 
11 | Cc1nc(-n2nc(-c3ccccc3)cc2-c2ccccc2)sc1C(=O)Oc1ccc(I)cc1 | < 4.30 |  |  |  | 
12 | Cc1nc(-n2nc(-c3ccccc3)cc2-c2ccccc2)sc1C(=O)NCc1ccc(Cl)c(Cl)c1 | 5.30 | 186 µM | 37 |  | 
13 | Cc1nc(-n2nc(-c3ccccc3)cc2-c2ccccc2)sc1C(=O)/C=C/c1ccc(Cl)c(Cl)c1 | 4.29 | 70 µM | 1.37 |  | 
14 | Nc1ccccc1SCc1csc(-c2ccccc2)n1 | 4.34 | 119 µM | 2.6 |  | 
15 | Nc1ccc(SCc2csc(-c3ccccc3Cl)n2)cc1 | 4.40 | 131 µM | 3.2 |  | 
16 | COC(=O)c1sc(NC(=O)Nc2ccc(/C(C)=N/NC(N)=O)cc2)nc1C | < 4.30 |  |  |  | 
17 | CC(=O)c1ccc(NC(=O)Nc2nc(C)c(C(=O)NCc3ccc(Cl)cc3Cl)s2)cc1 | < 4.30 |  |  |  | 
18 | Cc1nc(-n2nc(-c3ccccc3)cc2-c2ccccc2)sc1C(=O)OCC12CC3CC(CC(C3)C1)C2 | < 4.30 |  |  |  | 
19 | Cc1csc(-c2ccc(Cl)cc2)n1 | < 4.30 |  |  |  | 
20 | C/C(=N\NC(N)=O)c1ccc(NC(=O)Nc2nc(C)c(C(=O)NCc3ccc(Cl)cc3Cl)s2)cc1 | < 4.30 |  |  |  | 

Row | Structure (SMILES) | pEC50 (Yellow fever virus [1]) | CC50 [2] | selectivity ratio [3] | inhibition at 50 µM (Yellow fever virus [4]) | inhibition at 50 µM (dengue virus type 2)
21 | C/C(=N\NC(=N)N)c1ccc(NC(=O)Nc2nc(C)c(C(=O)NCc3ccc(Cl)cc3Cl)s2)cc1 | 4.42 | 154 µM | 4.1 |  | 
22 | Cc1nc(-c2ccc(Cl)cc2)sc1C(=O)OCC12CC3CC(CC(C3)C1)C2 | < 4.30 |  |  |  | 
23 | Cc1nc(-n2nc(-c3ccccc3)cc2-c2ccccc2)sc1C(=O)OC(C)C | < 4.30 |  |  |  | 
24 | Nc1ccc(SCc2csc(-c3ccccc3)n2)cc1 | 4.43 | 155 µM | 4.2 |  | 
25 | Nc1ccc(SCc2csc(-c3cccnc3)n2)cc1 | < 4.30 |  |  |  | 
26 | Clc1ccc(-c2nc(CSc3cccc(Cl)c3)cs2)cc1 | < 4.30 |  |  |  | 
27 | CCOC(=O)c1sc(-n2nc(-c3ccccc3)cc2-c2ccccc2)nc1C | < 4.30 |  |  |  | 
28 | ClCc1csc(-c2ccc(Cl)cc2)n1 | < 4.30 |  |  |  | 
29 | Cc1nc(-n2nc(-c3ccccc3)cc2-c2ccccc2)sc1C(=O)O | < 4.30 |  |  |  | 
30 | Cc1nc(-c2ccc(Cl)cc2)sc1C(=O)NCc1ccc(Cl)c(Cl)c1 | < 4.30 |  |  |  | 
31 | Nc1ccccc1SCc1csc(-c2ccccc2Cl)n1 | 4.34 | 133 µM | 2.9 |  | 
32 | COC(=O)c1sc(NC(=O)Nc2ccc(/C(C)=N/NC(=N)N)cc2)nc1C | < 4.30 |  |  |  | 
33 | Cc1nc(-n2nc(-c3ccccc3)cc2-c2ccccc2)sc1C(=O)OCc1ccc(I)cc1 | < 4.30 |  |  |  | 
34 | CC(=O)c1ccc(NC(=O)Nc2nc(C)c(C(=O)NCc3ccc(Cl)c(Cl)c3)s2)cc1 | 4.43 | 138 µM | 3.7 |  | 
35 | COC(=O)c1sc(-c2ccccc2)nc1C | < 4.30 |  |  |  | 
36 | CC(=O)c1ccc(NC(=O)Nc2nc(C)c(C(=O)O)s2)cc1 | < 4.30 |  |  |  | 
37 | Nc1ccc(SCc2csc(-c3ccc(Cl)cc3)n2)cc1 | 4.54 | 151 µM | 5.2 |  | 
38 | CCCCCCCCOC(=O)c1sc(-n2nc(-c3ccccc3)cc2-c2ccccc2)nc1C | < 4.30 |  |  |  | 
39 | COC(=O)c1sc(NC(=O)Nc2ccc(C(C)=O)cc2)nc1C | 4.86 | 155 µM | 11.2 |  | 
